Test results as given in ChEMBL document CHEMBL1132413, “Mechanism-based competitive inhibitors of glyoxalase I: intracellular delivery, in vitro antitumor activities, and stabilities in human serum and mouse serum” (J Med Chem, 1999).

Key:
[1] = tested on: B16; assay: The compound was tested […] for 50% cell killing against B16 melanoma cells.; format: functional, Mus musculus
Summary of the method: (§1)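 Cultured cells, not in vivo: log-phase cells seeded at 5000 cells/well in RPMI 1640/10% heat-inactivated FCS with gentamycin, 37 °C, 5% CO2. Exposed 48 h to at least five diethyl ester concentrations in triplicate, with fresh ester added at 0, 12, 24 and 36 h. B16 cells were trypsinised and L1210 cells washed. Counted by Coulter counter, viability by trypan blue. LC50 = concentration giving 50% cell killing.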

[2] = tested on: B16; assay: The compound was tested […] for 100% growth inhibition against B16 melanoma cells.; format: functional, Mus musculus
Summary of the method: (§2)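 B16 melanotic melanoma cells in log growth were plated at 5000 cells/well in RPMI 1640 with 10% heat-inactivated FCS and gentamycin at 37 °C under 5% CO2. Cells were exposed for 48 h to at least five drug concentrations, in triplicate, with fresh diethyl ester added at 0, 12, 24 and 36 h. Cells were trypsinized and counted on a Coulter counter. Percentage growth was calculated NCI-style against time-zero and no-drug controls. TGI is 100% growth inhibition and GI50 is 50%. Mean ± SD comes from separate experiments.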

[3] = tested on: Glyoxalase I (Homo sapiens); assay: The compound was tested for inhibitory activity against human glyoxalase I.
[4] = tested on: Glyoxalase I (Homo sapiens); assay: as above; remark: listed apart in the source
[5] = tested on: L1210; assay: The compound was tested […] for 50% cell killing against L1210 murine leukemia cells.; format: functional, Mus musculus; summary of the method: as §1
[6] = tested on: L1210; assay: The compound was tested […] for 100% growth inhibition against L1210 murine leukemia cells.; format: functional, Mus musculus
Summary of the method: (§3)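 L1210 leukemia cells in log growth were seeded at 5000 cells/well in RPMI 1640 with 10% heat-inactivated FCS and gentamycin at 37 °C under 5% CO2. At least five concentrations spanning the GI50 were tested in triplicate for 48 h, with ester replenished at 0, 12, 24 and 36 h. Washed cells were Coulter-counted. PG = 100×(test−tzero)/(ctrl−tzero). TGI is 100% growth inhibition and GI50 is 50%. Mean ± SD comes from independent experiments.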

[7] = tested on: B16; assay: The compound was tested […] for 50% growth inhibition against B16 melanoma cells.; format: functional, Mus musculus; summary of the method: as §2
[8] = tested on: L1210; assay: The compound was tested […] for 50% growth inhibition against L1210 murine leukemia cells.; format: functional, Mus musculus; summary of the method: as §3
[9] = tested on: Glyoxalase I (Homo sapiens); assay: The compound was tested for inhibitory activity against human glyoxalase I.; remark: listed apart in the source

| SMILES | LC50 [1] | TGI [2] | Ki [3] | Ki [4] | LC50 [5] | TGI [6] | GI50 [7] | GI50 [8] | Ki [9] |
| --- | --- | --- | --- | --- | --- | --- | --- | --- | --- |
| CCOC(=O)CNC(=O)C(CSC(=O)N(O)c1ccccc1)NC(=O)CCC(N)C(=O)OCC.Cl (configuration not stated) | >100 µM | >100 µM | 0.16 µM | 0.16 µM | 271 µM | 135 µM | >100 µM | 84 µM | – |
| CCOC(=O)CNC(=O)C(CSC(=O)N(O)c1ccc(Cl)cc1)NC(=O)CCC(N)C(=O)OCC.Cl (configuration not stated) | ~47 µM | ~23 µM | – | 0.046 µM | 54 µM | 27 µM | 15 µM | 7 µM | 0.046 µM |
| CCOC(=O)CNC(=O)[C@@H](CSCc1ccc(Br)cc1)NC(=O)CCC(N)C(=O)OCC (some centres not stated) | 56 µM | 23 µM | – | 0.17 µM | 26 µM | 11 µM | 14 µM | 7 µM | 0.17 µM |
| CCOC(=O)CNC(=O)C(CSC(=O)N(O)c1ccc(Br)cc1)NC(=O)CCC(N)C(=O)OCC.Cl (configuration not stated) | 54 µM | 33 µM | – | 0.014 µM | 17 µM | 7 µM | 11 µM | 3 µM | 0.014 µM |
